Key:
[1] = biological target: T1, Adenosine receptor A3 (Homo sapiens, UniProt P0DMS8); test: Displacement of [125I]AB-MECA from human Adenosine A3 receptor expressed in CHO cells; assay type: cell-based
T1 sequence (P0DMS8 whole entry): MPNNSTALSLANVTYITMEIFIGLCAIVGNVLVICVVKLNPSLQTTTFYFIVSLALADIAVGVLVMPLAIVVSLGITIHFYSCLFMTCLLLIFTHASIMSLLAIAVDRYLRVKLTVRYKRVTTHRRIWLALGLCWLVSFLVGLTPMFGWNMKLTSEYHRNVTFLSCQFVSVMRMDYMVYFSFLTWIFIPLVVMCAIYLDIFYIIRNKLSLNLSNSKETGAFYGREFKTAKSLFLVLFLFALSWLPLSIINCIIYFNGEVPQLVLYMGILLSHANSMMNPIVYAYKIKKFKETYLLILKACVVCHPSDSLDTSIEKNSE

[2] = biological target: T2, Adenosine receptor A1 (Homo sapiens, UniProt P30542); test: Affinity for Adenosine A1 receptor by displacement of [3H]DPCPX from human cerebral cortex; assay type: tissue-based
T2 sequence (P30542 whole entry): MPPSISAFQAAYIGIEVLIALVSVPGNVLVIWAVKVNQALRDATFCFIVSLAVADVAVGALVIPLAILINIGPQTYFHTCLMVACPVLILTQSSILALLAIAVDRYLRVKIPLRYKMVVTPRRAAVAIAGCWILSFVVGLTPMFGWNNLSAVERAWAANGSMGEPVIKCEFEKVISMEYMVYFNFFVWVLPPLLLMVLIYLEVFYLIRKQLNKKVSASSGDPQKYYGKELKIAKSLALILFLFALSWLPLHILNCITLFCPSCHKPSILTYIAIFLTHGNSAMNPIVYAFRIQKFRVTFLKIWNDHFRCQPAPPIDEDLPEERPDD
Method in brief: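 Membranes from human cerebral cortex; competition against [3H]DPCPX. IC50 fitted by non-linear least squares and converted to Ki via Cheng–Prusoff; means ± SE of three experiments.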

[3] = biological target: Adenosine receptor A2a (Homo sapiens, UniProt P29274); test: Affinity for A2a receptor by displacement of [3H]-CGS- 21680 from human striatum
Adenosine receptor A2a, sequence (P29274 whole entry): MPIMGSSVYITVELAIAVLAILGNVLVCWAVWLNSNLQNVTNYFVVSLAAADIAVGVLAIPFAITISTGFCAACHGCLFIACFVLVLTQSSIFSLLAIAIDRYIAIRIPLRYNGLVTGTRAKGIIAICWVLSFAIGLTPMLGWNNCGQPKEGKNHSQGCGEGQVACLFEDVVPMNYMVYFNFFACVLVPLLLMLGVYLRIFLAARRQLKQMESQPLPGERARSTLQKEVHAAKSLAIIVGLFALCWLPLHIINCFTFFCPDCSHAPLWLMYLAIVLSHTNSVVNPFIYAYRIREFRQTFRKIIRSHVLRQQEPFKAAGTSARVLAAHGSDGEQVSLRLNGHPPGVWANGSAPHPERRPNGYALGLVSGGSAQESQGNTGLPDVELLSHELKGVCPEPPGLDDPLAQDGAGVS

| Ki [1] | Ki [2] | Ki [3] | Structure (SMILES) |
| --- | --- | --- | --- |
| 0.0236 µM | > 10 µM | 6.08 µM | CCNC(=O)[C@H]1OC(n2cnc3c(NCCCCCCNc4ccc([N+](=O)[O-])c5nonc45)ncnc32)[C@H](O)[C@@H]1O (stereo not given in full) |
| 0.381 µM | > 10 µM | > 10 µM | CCNC(=O)[C@H]1OC(n2cnc3c(NCCCCNc4ccc([N+](=O)[O-])c5nonc45)ncnc32)[C@H](O)[C@@H]1O (stereo not given in full) |
| 0.0558 µM | > 10 µM | 6.75 µM | CCNC(=O)[C@H]1OC(n2cnc3c(NCCNc4ccc([N+](=O)[O-])c5nonc45)ncnc32)[C@H](O)[C@@H]1O (stereo not given in full) |
| 0.00744 µM | 3.48 µM | 5.1 µM | CCNC(=O)[C@H]1OC(n2cnc3c(NCCCCCCCCNc4ccc([N+](=O)[O-])c5nonc45)ncnc32)[C@H](O)[C@@H]1O (stereo not given in full) |
| 0.0281 µM | 6.35 µM | 6.1 µM | CCNC(=O)[C@H]1OC(n2cnc3c(NCCCCCCCCCCNc4ccc([N+](=O)[O-])c5nonc45)ncnc32)[C@H](O)[C@@H]1O (stereo not given in full) |

From ChEMBL document CHEMBL1133855 (Bioorg Med Chem Lett, 2001)
